Sampled rows, rich in hits. Any-hit rate of the full collection: about 4.1%.
KCC2 mod – KCC2 (human) Cl- transport modulation | Q9H2X9 | KCC2 cells, thallium flux FluoZin-2 fluorescence | B-score of Tl+ flux slope (higher = more flux/activation; lower = inhibition) at 10 µM | actives 2.2% (n = 190,000) | AID 1456;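 active means thallium flux slope and its plate-corrected score both differing from the plate sample mean at a set confidence after two filtering rounds, in either direction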;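 further: slope of fluorescence scaled to starting intensity during 10 to 20 s after thallium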
KCNQ1 block – blocks the human KCNQ1 potassium channel. B-score at 10 µM. CHO-K1 KCNQ1, FluxOR thallium flux fluorescence; active compounds read high. P51787. actives 1.3% (n = 310,000);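 active means compounds whose thallium flux B-score, printed positive for inhibition, exceeds three library SD while starting fluorescence stays within three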;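 further: channel opened by potassium depolarization with thallium stimulus after 20 min compound exposure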
Target sequence (P51787 whole entry, looked up): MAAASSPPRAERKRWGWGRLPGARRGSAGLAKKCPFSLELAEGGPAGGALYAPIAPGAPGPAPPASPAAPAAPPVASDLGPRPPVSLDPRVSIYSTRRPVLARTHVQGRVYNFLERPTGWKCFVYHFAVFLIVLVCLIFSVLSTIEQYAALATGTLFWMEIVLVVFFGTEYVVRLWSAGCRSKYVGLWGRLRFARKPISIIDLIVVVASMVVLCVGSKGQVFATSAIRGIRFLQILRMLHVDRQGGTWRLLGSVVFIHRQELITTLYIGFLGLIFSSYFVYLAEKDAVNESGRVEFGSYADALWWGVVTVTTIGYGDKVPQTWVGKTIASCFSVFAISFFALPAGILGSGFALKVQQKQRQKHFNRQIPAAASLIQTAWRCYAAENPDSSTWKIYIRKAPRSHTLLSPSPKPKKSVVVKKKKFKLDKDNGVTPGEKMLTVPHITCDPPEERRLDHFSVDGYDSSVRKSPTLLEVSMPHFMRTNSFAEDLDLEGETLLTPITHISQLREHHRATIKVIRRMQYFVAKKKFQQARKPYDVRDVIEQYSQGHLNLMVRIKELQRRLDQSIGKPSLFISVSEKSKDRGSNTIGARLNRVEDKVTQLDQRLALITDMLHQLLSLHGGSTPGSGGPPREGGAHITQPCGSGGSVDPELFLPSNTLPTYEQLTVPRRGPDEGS
hERG protect – hERG (human) protection from proarrhythmic block | Q12809 | CHO-hERG, FluxOR thallium flux, dofetilide IC70 present | activation (rescue from dofetilide block), less the hit threshold, % at 10 µM | actives 0.51% (n = 310,000);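 active means activation above the mean of controls blocked by dofetilide plus 5 SD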;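 further: thallium influx through hERG after potassium depolarization seen as dye fluorescence rise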
KCNQ1 pot – human KCNQ1 channel potentiation or activation. actives 0.35% (n = 310,000). P51787. CHO-K1 KCNQ1, thallium flux FluxOR fluorescence; active compounds read high. B-score at 10 µM;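 active means fluorescence ratio B-score, a plate-corrected score, at least three library SD, with initial intensity B-score within 5 SD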
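Schedule – 37 °C overnight plating, 90-min dark dye load, 20-min compound pretreatment · System – stable KCNQ1 CHO-K1 line · Probe or stimulus – thallium- and potassium-containing depolarizing buffer · Measured by – kinetic FluxOR fluorescence, 10 s baseline plus 110 s post-stimulus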
KCNK3 inh – human KCNK3 channel inhibition, primary screen; O14649; CHO-KCNK3 thallium flux, FluxOR fluorescence; active compounds read low; B-score at 10 µM; actives 0.84% (n = 340,000); AID 602410;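 active means B-score under library mean minus 4 SD, starting fluorescence ratio at most library mean plus 5 SD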;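 further: more negative B-score means stronger inhibition of thallium flux through KCNK3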
KCNK9 inh – human KCNK9 channel inhibition. Q9NPC2. HEK293 KCNK9, FluxOR thallium flux fluorescence; active compounds read low. B-score at 10 µM. actives 1.2% (n = 310,000). AID 488922;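 active means ratio B-score over 3 SD below the library mean, with starting fluorescence within 5 SD of its mean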;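 further: negative B-score means less thallium flux so channel inhibition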
KCNK9 block conf – human KCNK9 inhibitor confirmation; shares compounds with KCNK9 inh; HEK293 KCNK9 cells, FluxOR thallium flux fluorescence; inhibition, % at 10 µM; actives 43% (n = 4,900); AID 492992;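 active means thallium signal inhibited by more than 5 SD of the compound-free buffer control wells, on both duplicate plates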;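 further: 0% = assay buffer control wells without compound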
Kir2-1 spec – selectivity of KCNK9 modulators against mouse Kir2.1; actives 4% (n = 4,900); AID 492993; shares compounds with KCNK9 inh; inhibition, % at 10 µM; Kir2.1 cells, FluxOR thallium flux fluorescence;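 active means thallium signal drop more than 5 SD beyond the mean of the no-compound control wells, seen in both duplicate plates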;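 further: signal is fluorescence rise after thallium addition divided by baseline fluorescence; plate controls were assay buffer only for no effect and full block by chlorpromazine control for full effect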
KCNK9 uninduced – second counter-screen for KCNK9 modulators: effect in non-induced cells | inhibition, % at 10 µM | actives 40% (n = 4,900) | shares compounds with KCNK9 inh | non-induced KCNK9-HEK293, FluxOR thallium flux;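 active means thallium signal drop beyond 5 SD of the untreated control mean, on both duplicate plates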;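 further: plate controls were buffer only IC0 wells for no effect and SID17386958 at its maximal inhibitory level for full effect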
Starred values were filed as active, the others as inactive; i = inactive; / = no result given.

SMILES | KCC2 mod | KCNQ1 block | hERG protect | KCNQ1 pot | KCNK3 inh | KCNK9 inh | KCNK9 block conf | Kir2-1 spec | KCNK9 uninduced
O=C(N/N=C\c1ccc(F)cc1)c1ccc(Cn2cc(Br)c([N+](=O)[O-])n2)o1 | -0.083 | i | -20 | i | i | -12* | 50%* | i | i
CCCNC(=O)c1onc(CSc2ccc(Cl)cc2)c1C(=O)NCC1CC1 | / | i | -10 | i | i | i | i | i | i
CCc1nnc(NC(=O)CSc2nnc(-c3ccccc3OC)n2-c2ccccc2)s1 | -0.42 | i | -16 | i | i | -17* | 68%* | i | 32%*
O=[N+]([O-])c1ccccc1-c1ccc(C(=S)N2CCN(c3ccccc3)CC2)o1 | 0.024 | i | -6 | i | i | i | i | i | i
CCN(C(=O)COc1cccc(-n2cnnn2)c1)C1CCS(=O)(=O)C1 (stereo not drawn) | / | / | / | / | i | / | / | / | /
CC(=O)NC12CC3CC(C1)CC(C(=O)N1CCN(S(=O)(=O)c4cccc([N+](=O)[O-])c4)CC1)(C3)C2 | / | / | / | / | i | / | / | / | /
Cc1cc(NC(=O)/C=C/c2ccccc2Cl)n(-c2nc3ccccc3[nH]2)n1 | 1.5 | i | -8 | i | i | -9.1* | i | i | 26%*
O=C1CCCC2=C1C(c1ccc(Cl)cc1)C1C(=O)c3ccccc3C1=N2 (stereo not drawn) | -2.7 | i | -17 | i | i | i | / | / | /
CC1C(=O)C(C)C(c2ccccc2)N(N=O)C1c1ccccc1 (stereo not drawn) | / | / | / | / | i | / | / | / | /
CC(C)(Oc1ccc(Cl)cc1)C(=O)NNC(=O)c1ccc(Br)o1 | / | i | -8 | i | i | i | / | / | /
Cc1ccc(-c2csc(NC(=O)c3ccc(-c4ccccc4)cc3)n2)o1 | / | i | -15 | i | i | -9.7* | i | i | i
Clc1cccc(NCc2nnc(SCc3ccc(Cl)cc3Cl)o2)c1 | 0.072 | i | -6 | i | i | i | i | i | 32%*
OC1(c2ccccn2)COc2ccccc2O1 (stereo not drawn) | 1 | i | 1 | i | i | i | / | / | /
CNC[C@@H]1Oc2ccc(NC(=O)Nc3c(C)noc3C)cc2CC(=O)N([C@H](C)CO)C[C@H]1C | / | / | / | / | i | / | / | / | /
O=C(NCc1ccncc1)c1cc(-c2ccc(Cl)cc2)oc1C(F)(F)F | -0.6 | i | -9 | i | i | i | / | / | /
Cc1csc(NC(=O)c2c(-c3ccccc3)noc2C)n1 | / | i | -13 | i | i | i | / | / | /
CC(C)(C)C1=NN(c2ccc([N+](=O)[O-])cc2)C(c2ccccc2)C1 (stereo not drawn) | -0.74 | 9* | -2 | i | i | -8.8* | 44%* | i | 48%*
COCCOc1ccc(C(F)(F)F)cc1NC(=O)c1ccc(C)cc1 | -0.33 | i | -5 | i | i | i | / | / | /
COc1cccc(NC(=O)CSc2nc(=O)n(CCN(C)C)c3c2CCCC3)c1 | / | i | -10 | i | i | i | / | / | /
CCOC(=O)c1ccc(-n2c(O)c(/C=N/NC(=O)C3COc4ccccc4O3)c3ccccc3c2=O)cc1 (stereo not drawn) | -2.4 | i | -11 | i | i | i | / | / | /
O=S(=O)(c1ccc(F)cc1)N1CCN(CCc2ccccc2)CC1 | / | i | -6 | i | i | i | i | i | i
CCOC(=O)C(NC(=O)c1ccccc1Cl)(Nc1ccc(C)c(C)c1)C(F)(F)F (stereo not drawn) | -0.066 | i | -10 | i | i | i | / | / | /
COc1ccc(N(C)S(=O)(=O)c2cccc(C(=O)OC(C(=O)Nc3cc(C)cc(C)c3)c3ccccc3)c2)cc1 (stereo not drawn) | 0.29 | i | -10 | i | i | i | / | / | /
COc1ccccc1NC(=O)Nc1nn(C)c2cccc(OC)c12 | -0.77 | i | -11 | i | i | -11* | 48%* | i | 27%*
Cc1cc(C(=O)Nn2c(C3CCCCC3)nc3ccccc3c2=O)ccc1[N+](=O)[O-] | 0.042 | i | -6 | i | i | i | / | / | /
SMILES | KCC2 mod | KCNQ1 block | hERG protect | KCNQ1 pot | KCNK3 inh | KCNK9 inh | KCNK9 block conf | Kir2-1 spec | KCNK9 uninduced
CN(C)C(CNc1ncnc2sccc12)c1cccs1 (stereo not drawn) | 1.1 | i | -20 | i | i | i | / | / | /
COc1ccc(OC)c(NC(=O)CNC(=O)Cn2cnc3ccccc3c2=O)c1 | -0.12 | i | -1 | i | i | i | / | / | /
CC1CN=C2C(C(=O)Nc3ccccc3)=C(O)CC(c3ccccc3)N21 (stereo not drawn) | -2.4 | i | -1 | i | i | i | / | / | /
Cc1ccccc1S(=O)(=O)/N=C(/c1ccccc1)N1CCOCC1 | -0.094 | i | -1 | i | i | i | / | / | /
O=C1OC2(O)C3C4C=CC(C4)C3C(=O)N2c2ccccc21 (stereo not drawn) | -0.22 | i | -9 | i | i | i | / | / | /
O=C(OCC(=O)c1c[nH]c2ccccc12)c1cc2ccccc2cc1O | -0.36 | i | 2 | i | i | i | / | / | /
Cn1c(CN2CCN(c3cccc(Cl)c3)CC2)nc2ccccc21 | -0.21 | i | -12 | i | i | i | / | / | /
CCc1ccc(C(=O)N2CCC(c3nc4ccccc4s3)CC2)cc1 | -0.31 | i | -13 | i | i | i | i | i | i
COc1ccc(NC(=O)c2cc3sccc3n2Cc2ccc(F)cc2)cc1OC | -0.43 | i | -9 | i | i | -12* | 57%* | i | 30%*
O=C(CC(Nc1ccccc1Cl)C(=O)OCC(=O)c1cccs1)c1ccccc1 (stereo not drawn) | -1.3 | i | -10 | i | i | -9.4* | 42%* | i | 28%*
Cc1ccc(C(c2sc3nc(C)nn3c2O)N2CCN(C(=O)c3ccco3)CC2)cc1 (stereo not drawn) | 1.9 | i | -9 | i | i | i | / | / | /
CCOCCCNS(=O)(=O)c1ccc(NC(=O)N2c3ccccc3Sc3ccccc32)cc1 | / | i | 0 | i | i | i | / | / | /
CCN(CCn1cccn1)C(=O)c1cc(COc2c(F)cccc2F)on1 | -1.5 | i | -8 | i | i | i | / | / | /

High-throughput results deposited in PubChem by several laboratories.
